From ChEMBL document CHEMBL1129980, “New non-peptide endothelin-A receptor antagonists: synthesis, biological properties, and structure-activity relationships of 5-(dimethylamino)-N-pyridyl-,-N-pyrimidinyl-,-N-pyridazinyl-, and -N-pyrazinyl-1-naphthalenesulfonamides” (J Med Chem, 1997) come the findings set out here.

The term IC50 denotes the concentration that inhibits the measured activity by half. Usually inhibition stands for the drop in the measured response relative to a control, in per cent. Read a low inhibition as a weak effect. In general, pKa refers to the negative logarithm of the acid dissociation constant. A lower pKa goes with a stronger acid or weaker base.

Data set [1] has as its target T1, Endothelin-1 receptor (Homo sapiens, UniProt P25101).
T1 sequence (P25101 whole entry): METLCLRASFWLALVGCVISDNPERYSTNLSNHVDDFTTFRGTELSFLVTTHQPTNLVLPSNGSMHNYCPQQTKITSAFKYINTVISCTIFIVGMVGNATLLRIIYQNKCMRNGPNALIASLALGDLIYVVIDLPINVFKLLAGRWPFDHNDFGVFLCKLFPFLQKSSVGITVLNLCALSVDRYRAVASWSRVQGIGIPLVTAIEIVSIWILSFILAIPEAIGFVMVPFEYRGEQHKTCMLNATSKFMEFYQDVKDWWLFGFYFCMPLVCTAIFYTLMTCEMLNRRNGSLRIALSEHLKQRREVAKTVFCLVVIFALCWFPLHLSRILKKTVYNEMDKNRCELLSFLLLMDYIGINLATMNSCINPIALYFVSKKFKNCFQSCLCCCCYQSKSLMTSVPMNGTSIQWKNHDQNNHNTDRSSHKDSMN
In words: Inhibition of specific binding of [125-I]ET-1 to human endothelin A receptor.

Data set [2] concerns the target T2, Endothelin-1 receptor (Homo sapiens) (UniProt P25101).
T2 sequence (whole entry): T1 sequence (P25101 whole entry)
In words: Percent inhibition at 10 uM of displacement of radiolabeled endothelin-1 [125-I]ET-1 from membranes prepared from cloned human Endothelin A receptor expressed in mouse erythroleukemic (MEL) cells. The data set is classed as cell membranes.

For data set [3], the system named is Rattus norvegicus. In words: Mean dose ratio(MDR) for inhibition of pressor response 5 min after intravenous administration of compound at 10 mg/kg to pithed rats. The data set is classed as functional. The method in brief:
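Male Alderley Park Wistar rats (280–320 g, n = 4) were pithed under halothane, with arterial and venous catheters placed. Cumulative big ET-1 dose–response curves (0.1–4.0 nmol/kg) were run before and 5 min after i.v. compound. The big ET-1 dose raising mean arterial pressure by 30 mmHg gave the dose ratio, reported as a mean with 95% confidence limits.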

The species entered for data set [4] is Cavia porcellus. In words: Antagonism of ET-A induced contractile response in guinea pig portal vein. The data set is classed as functional. The settings on record: read-out: pA2 (converted). A digest of the protocol: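 A portal vein ring (about 4 mm) from guinea pigs of either sex (>250 g, n = 3–6) was held for isometric recording of circular muscle in oxygenated Krebs (95% O2/5% CO2) at 32 °C. After about 1.5 h equilibration, a cumulative partial big ET-1 curve was run in 3-fold steps up to >100 mg tension.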

Data set [5] is described as follows: Acidity constant was measured. The format is ADME.
In data set [6] the test system is Rattus norvegicus. In words: Mean dose ratio(MDR) for inhibition of pressor response 0.5 hr after oral administration of compound at 10 mg/kg to conscious, normotensive rats. The format is functional. The method in brief: (§1)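 Male Alderley Park Wistar rats (220–260 g, n = 6) were catheterized (arterial and venous) under Saffan anesthesia and tested conscious. Cumulative big ET-1 i.v. dose–response curves (0.1–4.0 nmol/kg) were run before and at set times after oral compound. The big ET-1 dose raising mean arterial pressure by 30 mmHg gave the dose-ratio shift, averaged to a mean dose ratio.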

Data set [7] concerns Rattus norvegicus. In words: Mean dose ratio(MDR) for inhibition of pressor response 1 hr after oral administration of compound at 10 mg/kg to conscious, normotensive rats. The data set is classed as functional. A digest of the protocol: as §1
In data set [8] the test system is Rattus norvegicus. In words: Mean dose ratio(MDR) for inhibition of pressor response 3 hr after oral administration of compound at 10 mg/kg to conscious, normotensive rats. The data set is classed as functional. The method in brief: as §1
The test system of data set [9] is Rattus norvegicus. In words: Mean dose ratio(MDR) for inhibition of pressor response 5 hr after oral administration of compound at 10 mg/kg to conscious, normotensive rats. The data set is classed as functional. The method in brief:
as §1

The target of data set [10] is T1, Endothelin-1 receptor. In words: Inhibition of specific binding of [125-I] ET-1 to human Endothelin A receptor. The method in brief:
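Membranes from mouse erythroleukemic MEL-C88 cells expressing cloned human ETA were incubated with [125I]ET-1 (30 pM final) and competing ligands for 180 min at 30 °C. Incubation was stopped by filtration through GF/B filters, and bound radioligand was counted by gamma counting. pIC50 was taken from inhibition of specific binding; n is given per compound.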

`Cc1nc(NS(=O)(=O)c2cccc3c(N(C)C)cccc23)ccc1Br` showed an IC50 in [1] of 10000 nM. This compound gave an inhibition in [2] of 54%.

In data set [1], `CN(C)c1cccc2c(S(=O)(=O)Nc3ccc(I)cn3)cccc12` gave an IC50 of 5010 nM. The inhibition in data set [2] was determined as 84%.

Consider `Cc1cc(Cl)nnc1NS(=O)(=O)c1cccc2c(N(C)C)cccc12`, for which, in data set [1], the IC50 was 398 nM. Besides, the inhibition in [2] is 89%.

`CCNc1cccc2c(S(=O)(=O)Nc3ncc(Br)nc3OC)cccc12` showed an IC50 in data set [1] of 2.51 nM. In data set [2], the inhibition was 95%.

Regarding `COc1nc(Cl)cnc1NS(=O)(=O)c1cccc2c(N(C)C)cccc12`, in data set [1], the IC50 is 10 nM. The MDR was determined as 8.87 in data set [3]; 3.91 in [6]; 4.42 in data set [7]; 2.54 in data set [8]; 2.07 in [9]. Also, in [4], the Kb was 63.1 nM. Moreover, the pKa in data set [5] worked out at 5. The inhibition in data set [2] worked out at 97%.

Turning to `CN(C)c1cccc2c(S(=O)(=O)Nc3ccc(Br)nn3)cccc12`, in data set [1], the IC50 is 251 nM. Also, the inhibition in [2] came out at 95%.

In data set [1], `CN(C)c1cccc2c(S(=O)(=O)Nc3ccc(Br)nc3)cccc12` showed an IC50 of 251 nM. Besides, the inhibition in data set [2] was determined as 95%.

For the compound `CN(C)c1cccc2c(S(=O)(=O)Nc3ncc(Br)nc3O)cccc12`, in data set [2], the inhibition was 81%.

`CN(C)c1cccc2c(S(=O)(=O)Nc3ccc(Br)cn3)cccc12`: the IC50 in data set [1] is 1580 nM. Moreover, in data set [2], the inhibition stood at 91%.

`CN(C)c1cccc2c(S(=O)(=O)Nc3ccccn3)cccc12` had an inhibition in data set [2] of less than 30%.

Compound `CCCc1nc(Br)cnc1NS(=O)(=O)c1cccc2c(N(C)C)cccc12` had an inhibition in data set [2] of less than 30%.

In data set [1], `CCOc1ccc(NS(=O)(=O)c2cccc3c(N(C)C)cccc23)nn1` gave an IC50 of 3980 nM. The inhibition in data set [2] was 64%.

In [1], `Cc1cnc(NS(=O)(=O)c2cccc3c(N(C)C)cccc23)cn1` gave an IC50 of 1260 nM. The same compound showed an inhibition in [2] of 91%.

`CN(C)c1cccc2c(S(=O)(=O)Nc3cccnn3)cccc12` registered an inhibition in [2] of less than 30%.

The compound `CN(C)c1cccc2c(S(=O)(=O)Nc3ncc(Br)cn3)cccc12` gave an IC50 in data set [1] of 2000 nM. Besides, in data set [2], the inhibition came to 80%.

On to `Cc1nc(Br)cnc1NS(=O)(=O)c1cccc2c(N(C)C)cccc12`, for which, in data set [1], the IC50 was 631 nM. In [2], this compound returned an inhibition of 96%.

On to `CN(C)c1cccc2c(S(=O)(=O)Nc3cccnc3)cccc12`, for which, in data set [2], the inhibition is less than 30%.

`CCc1nc(Br)cnc1NS(=O)(=O)c1cccc2c(N(C)C)cccc12` had an IC50 in data set [1] of 2510 nM. Besides, the inhibition in [2] came to 68%.

As for `Cc1ccc(NS(=O)(=O)c2cccc3c(N(C)C)cccc23)nn1`, the IC50 in data set [1] was 1580 nM. Further, the inhibition in data set [2] came to 68%.

The compound `CCOc1nc(Br)cnc1NS(=O)(=O)c1cccc2c(N(C)C)cccc12` had an IC50 in data set [1] of 501 nM. The same compound came in with an inhibition in data set [2] of 92%.

`CN(C)c1cccc2c(S(=O)(=O)Nc3ncc(Br)[nH]c3=O)cccc12` gave a concentration for half-maximal inhibition (IC50) in [1] of 5010 nM.

For the compound `CN(C)c1cccc2c(S(=O)(=O)Nc3ccc(Cl)cn3)cccc12`, the IC50 in [1] was 2000 nM. Besides, the inhibition in [2] turned out to be 95%.

As to `Cc1cc(Br)cnc1NS(=O)(=O)c1cccc2c(N(C)C)cccc12`, in [1], the IC50 is 316 nM. Moreover, in data set [2], the inhibition is 94%.

The compound `CN(C)c1cccc2c(S(=O)(=O)Nc3cnc(Cl)cn3)cccc12` showed an IC50 in data set [1] of 158 nM. For the same compound, in data set [2], the inhibition was determined as 97%.

In turn, `CCN(C)c1cccc2c(S(=O)(=O)Nc3ncc(Br)nc3OC)cccc12` gave a half-maximal inhibitory concentration (IC50) in [10] of 12.6 nM. Also, in data set [2], the inhibition amounted to 99%.

In [1], `CNc1cccc2c(S(=O)(=O)Nc3ncc(Br)nc3OC)cccc12` had an IC50 of 15.8 nM. In [2], this compound yielded an inhibition of 100%.

Regarding `CN(C)c1cccc2c(S(=O)(=O)Nc3ncccn3)cccc12`, the inhibition in data set [2] is 54%.

`Cc1cc(NS(=O)(=O)c2cccc3c(N(C)C)cccc23)nnc1Cl` had a 50% inhibitory concentration (IC50) in data set [1] of 5010 nM. Further, the inhibition in [2] was 64%.

On to `CN(C)c1cccc2c(S(=O)(=O)Nc3ncc(Br)nc3C#N)cccc12`, for which the inhibition in data set [2] was less than 30%.

`CN(C)c1cccc2c(S(=O)(=O)Nc3ccc(C#N)nn3)cccc12`: in [2], the inhibition is less than 30%.

In data set [2], `COc1nc(Br)cnc1NS(=O)(=O)c1cccc2ccccc12` came in with an inhibition of 83%.

`CN(C)c1cccc2c(S(=O)(=O)Nc3ncc(Cl)cn3)cccc12` had an IC50 in data set [1] of 1580 nM. In addition, the inhibition in data set [2] was found to be 84%.

In [1], `COc1nc(Br)cnc1NS(=O)(=O)c1cccc2c(N(C)C)cccc12` had an IC50 of 63.1 nM. In data set [2], this compound had an inhibition of 93%.

For the compound `CN(C)c1cccc2c(S(=O)(=O)Nc3ccc(Cl)cc3)cccc12`, the IC50 in data set [1] was 7940 nM. The compound further displayed an inhibition in data set [2] of 30%.

In data set [1], `CN(C)c1cccc2c(S(=O)(=O)Nc3cnc(Br)cn3)cccc12` showed an IC50 of 126 nM. In addition, the inhibition in data set [2] worked out at 96%.

Take `Cc1ccc(NS(=O)(=O)c2cccc3c(N(C)C)cccc23)nc1`: in data set [1], the IC50 was 1580 nM. Further, the inhibition in [2] is 79%.

With `CN(C)c1cccc2c(S(=O)(=O)Nc3cnccn3)cccc12`, the IC50 in data set [1] is 1000 nM. Moreover, in data set [2], the inhibition turned out to be 58%.

With `CN(C)c1cccc2c(S(=O)(=O)Nc3ncc(Br)nc3OCc3ccccc3)cccc12`, the inhibition in data set [2] was less than 30%.

In turn, `COc1ccc(NS(=O)(=O)c2cccc3c(N(C)C)cccc23)nn1` gave a half-inhibitory concentration (IC50) in data set [1] of 316 nM. The inhibition in data set [2] worked out at 92%.

The compound `CN(C)c1cccc2c(S(=O)(=O)Nc3ccc(Cl)nc3)cccc12` gave an IC50 in data set [1] of 1260 nM. The compound also returned an inhibition in [2] of 81%.

For the compound `CN(C)c1cccc2c(S(=O)(=O)Nc3ccc(Br)cc3)cccc12`, the IC50 in data set [1] is 3160 nM. The compound also showed an inhibition in data set [2] of 72%.

On to `CN(C)c1cccc2c(S(=O)(=O)Nc3cnc(Br)nc3)cccc12`, for which the IC50 in data set [1] was 631 nM. This compound also yielded an inhibition in data set [2] of 88%.

`CN(C)c1cccc2c(S(=O)(=O)Nc3ccc(Cl)nn3)cccc12` had an IC50 in [1] of 200 nM. In addition, the inhibition in data set [2] came out at 70%.

As for `Cc1noc(NS(=O)(=O)c2cccc3c(N(C)C)cccc23)c1C` [BMS-182874], the MDR in data set [3] amounted to 2.68; in data set [6] it was 3.37; in data set [7] it was 2.28; in [8], 2.18; in data set [9], 1.55. Moreover, the pKa in data set [5] came to 4.5. For the same compound, the inhibition in [2] was 98%.

`COc1nc(C)cnc1NS(=O)(=O)c1cccc2c(N(C)C)cccc12` had an IC50 in data set [1] of 7.94 nM. The inhibition in data set [2] is 98%.
